# Bioassay records from PubChem BioAssay.
# NPY-Y1 PAM-ag – NPY-Y1 receptor potentiators or agonists, primary screen, cell-based | NPY-Y1 expressing cells, potentiator/agonist activation | AID 1304, 2008 | Neuropeptide Y receptor type 1 (Homo sapiens), P25929 | hit rate 0.37% among 220,000 | activation, % at 3.6 µM; in the data active means activation above about 33%, passing the limit was not always enough;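 further: cells stimulated with NPY at EC10 then isoproterenol at EC100; 0% = low agonist plus stimulus and 100% = saturating agonist plus stimulus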
# NPY2 pot ag – NPY-Y2 potentiators or agonists, primary screen, cell-based; Neuropeptide Y receptor type 2 (Homo sapiens), P49146; cells expressing NPY-Y2, potentiator/agonist read-out; activation, % at 3.6 µM; hit rate 0.45% among 220,000; AID 1359, 2008; in the data active means activation above about 27%;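 further: cells stimulated with NPY near EC25 plus isoproterenol at EC100; 0% = vehicle plus submaximal agonist and 100% = vehicle plus saturating agonist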
# Target sequence (P49146 whole entry, looked up): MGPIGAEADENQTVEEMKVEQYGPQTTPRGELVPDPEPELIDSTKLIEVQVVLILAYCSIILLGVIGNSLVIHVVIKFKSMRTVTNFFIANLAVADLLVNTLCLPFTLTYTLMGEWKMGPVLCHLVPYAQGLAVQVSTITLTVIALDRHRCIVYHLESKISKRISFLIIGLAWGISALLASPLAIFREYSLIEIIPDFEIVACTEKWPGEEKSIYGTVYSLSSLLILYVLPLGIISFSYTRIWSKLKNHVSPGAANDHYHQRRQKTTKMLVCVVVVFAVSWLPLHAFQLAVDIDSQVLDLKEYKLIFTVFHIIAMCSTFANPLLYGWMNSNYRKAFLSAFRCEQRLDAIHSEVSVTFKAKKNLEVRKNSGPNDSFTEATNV
# NPY-Y2 antag – NPY-Y2 receptor antagonists, primary screen, cell-based | Neuropeptide Y receptor type 2 (Homo sapiens), P49146 | NPY-Y2 expressing cells, antagonist mode | inhibition, % at 2.7 µM | hit rate 0.99% among 140,000 | AID 793, 2007; in the data active means inhibition above about 17%;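 further: 0% = vehicle with agonist challenge and 100% = reference antagonist with challenge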
# NPY Y1 blocker – NPY-Y1 receptor antagonists, primary screen, cell-based. inhibition, % at 3.6 µM. hit rate 1% among 200,000. Neuropeptide Y receptor type 1 (Homo sapiens), P25929. HEK293-CNG Y1 cells, membrane potential fluorescence; NPY at EC95, then isoproterenol;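 active means inhibition above the campaign mean inhibition of all tested compounds plus 3 SD, cut at about 20% in these data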;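 further: 0% = DMSO wells given NPY plus isoproterenol and 100% = isoproterenol alone without NPY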
#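 Assay system: HEK293 Y1/CNG channel cell line; Doses: single compound dose of 3.6 µM, 0.4% DMSO; Timing: dye 3 h, compound 60 min room temperature, stimulation 45 min; Technique: Membrane-potential fluorescent dye readout; Measure: % inhibition of NPY effect.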
# An asterisk follows results filed as active; . = no result given. Hits are enriched below; roughly 1.8% of the tested compounds scored in any of these assays.
SMILES,NPY-Y1 PAM-ag,NPY2 pot ag,NPY-Y2 antag,NPY Y1 blocker
Cc1sc2ncnc(SCC(=O)NC(=O)c3cccn3C)c2c1C,-30.7,-13.7,.,4.6
CCN(CC)S(=O)(=O)c1ccc(C)c(NC(=O)c2cc(C)oc2C)c1,14.7,-5.5,.,20.3*
CC1(C)C2CCC1(C)C(NC1=NCCC1)C2 (stereo unspecified),4.6,-10.2,1.6,-2.2
Cn1c(=O)c2c(nc(CN3CCc4ccccc4C3)n2CCCO)n(C)c1=O,-1.9,5.5,.,3.7
Cc1ccc(-c2nnc(SCc3ccc(C#N)cc3)n2Cc2ccco2)cc1,0.2,-12.2,20.3*,21.3*
COc1ccc(S(=O)(=O)N(Cc2ccccc2)Cc2nc(-c3ccccc3)no2)cc1,-31.4,2.2,21.3*,41.0*
COc1cc(S(=O)(=O)NCc2ccc3c(c2)OCO3)ccc1Cl,-10.2,-6.6,7.4,7.8
Brc1csc(/C=N/Nc2nc3ccccc3s2)c1,-11.7,0.7,1.4,3.4
COc1ccc(N2CC(NC(=O)NCC(C)C)CC2=O)cc1 (stereo unspecified),-7.2,-6.8,0.9,3.3
Cc1c(NC(=O)c2cc(-n3cnnc3)ccc2Cl)cccc1-c1nc2ccccc2s1,4.1,13.5,-0.8,-3.0
O=C(N/N=C/c1ccccc1)c1sccc1OCc1ccc(F)cc1,-12.4,-19.4,20.3*,0.8
Cc1c(O)c(CN2CCCC2)cc2c3c(c(=O)oc12)CCC3,-6.4,3.9,1.5,-0.7
CCc1nc2ccc(F)cc2c(C(=O)NC2CCCCC2C)c1C (stereo unspecified),-81.9,-53.4,28.7*,35.3*
CCCN1C(=O)NC2(O)C(=O)c3ccccc3C12O (stereo unspecified),-11.2,10.5,-3.1,5.6
CCC(C)NC(=O)CSc1nc2ccc(N3CCOCC3)cc2c(=O)n1CCc1ccccc1 (stereo unspecified),12.0,6.0,0.1,-3.7
CC[n+]1c(/C=C/N(C)c2ccccc2)oc2ccc(Cl)cc21,-8.1,-4.1,3.7,5.2
Cc1ccc(N2C(=O)c3ccc(C(=O)N4CCN(Cc5ccccc5)CC4)cc3C2=O)cc1,12.8,-0.3,.,.
CCOC(=O)c1ccc(NC(=O)CC2S/C(=N/N=C/c3c[nH]c4ccccc34)NC2=O)cc1 (stereo unspecified),49.1*,33.5*,-3.4,-15.5
COc1ccc(N(CC(=O)Nc2ccccc2C(N)=O)S(=O)(=O)c2ccc(C)c([N+](=O)[O-])c2)cc1,14.9,16.1,.,-1.3
COc1ccc(CN2C(=O)c3ccccc3C2=O)cc1C(=O)Nc1ccc(C)cc1C,2.3,0.9,-0.2,9.1
Cc1c(O)c(CN2CCCC2)cc2c1oc(=O)c1ccccc12,64.8*,56.7*,2.2,-17.2
Cn1ncc(Cl)c1C(=O)Nc1cccnc1,42.7*,-4.3,4.8,-2.0
Cc1ccc(CNC(=O)CSc2nc3c(sc4ccccc43)c(=O)n2CCCN2CCCC2)cc1,-31.8,-21.9,.,20.7*
COc1ccccc1CN(C(=O)Cc1cccs1)C(C(=O)NC1CCCC1)c1ccncc1 (stereo unspecified),-29.7,-20.1,18.8*,44.8*
C=CCn1c(SCc2cc(C(C)=O)ccc2OCC)nc2ccccc2c1=O,-40.7,-13.2,25.1*,26.8*
SMILES,NPY-Y1 PAM-ag,NPY2 pot ag,NPY-Y2 antag,NPY Y1 blocker
CCOCCc1c(O)nc(SCC)[nH]c1=O,-10.0,-17.1,.,.
Nc1cc(=O)[nH]c(SCC(=O)Nc2cccc(Cl)c2Cl)n1,-34.7,-7.2,.,-1.6
CC(=O)c1ccc(S(=O)(=O)N2CCCCC2C(=O)O)cc1 (stereo unspecified),-0.3,-1.0,.,1.1
O=C(NCc1ccccc1F)Nc1ccc([N+](=O)[O-])cc1,7.2,-10.5,.,-5.3
Cc1ccc(-c2nc(CN(Cc3c(C)nn(C)c3C)C(C)C)c(C)o2)o1,1.0,10.5,.,-3.7
COC(=O)C1=C(Nc2ccc(C)cc2)C=C(C)C(C(=O)OC)C1c1ccc(OC)cc1 (stereo unspecified),-54.9,-20.2,23.1*,29.5*
CCOc1ccc(N(C(=O)c2cnsn2)C(C(=O)NC2CCCCC2)c2ccncc2)cc1 (stereo unspecified),-27.1,11.8,20.5*,33.6*
Clc1ccc(-c2csc(Nc3cccnc3)n2)cc1,16.0,23.6,.,.
CN(C)c1cccc(C(=O)OCC(=O)Nc2ccccc2-c2ccccc2)c1,-15.0,2.7,4.4,2.0
COc1ccc(-c2nnc(SCc3ncc(-c4ccccc4)o3)o2)cc1,-23.6,-24.9,20.9*,20.8*
CCOC(=O)c1cnc2ccc(OCC)cc2c1N(C)Cc1ccccc1,-50.6,-18.3,34.8*,31.2*
Cc1nc2sc(C#N)c(N)c2c2c1CCCC2,-84.4,-43.4,25.0*,21.7*
CC/C(C)=N\Nc1nc(-c2cc3cc(OC)ccc3oc2=O)cs1,10.2,3.4,.,.
N#Cc1nc(COc2ccc(F)cc2)oc1N1CCN(Cc2ccccc2)CC1,-30.3,-16.6,31.9*,34.1*
CCCN(c1ccc(C(C)C)cc1)S(=O)(=O)c1c(C)noc1C,0.1,-4.7,28.0*,21.6*
CC(=O)Oc1ccc2c(=O)c(-c3nc4ccccc4s3)coc2c1,0.0,0.8,.,4.6
Cc1ccc(SCc2[nH]nc3c2C(c2ccc(C)o2)C(C#N)=C(N)O3)cc1 (stereo unspecified),-46.1,-19.9,78.7*,120.5*
CN(C)CCOc1ccc(C(C)(C)c2ccccc2)cc1,9.4,-1.8,.,0.9
O=C(NCCCn1ccnc1)c1cc([N+](=O)[O-])cc([N+](=O)[O-])c1,61.4*,77.8*,1.2,1.2
CCCNC(=O)c1sc2c(c1C(=O)Nc1ccccn1)CCCC2,-20.1,-11.5,.,21.4*
N=c1n(CCO)c2ccccc2n1Cc1ccc(Cl)cc1,-27.1,-19.9,5.9,11.1
Fc1cccc(NC(=S)N2CCCCC2)c1,104.1*,-4.5,0.9,-2.6
C=CCn1c(=S)sc2c(=O)[nH]cnc21,-8.6,-0.3,.,.
CCN(CC)S(=O)(=O)c1ccc(C(=O)OCC(=O)NCCN2C(=O)CSC2=O)cc1,0.9,4.3,.,1.2
CCOc1ccc(NCc2nnc(SCc3ccc(Cl)cc3)n2-c2ccccc2)cc1,-10.4,-19.2,1.8,-0.2
SMILES,NPY-Y1 PAM-ag,NPY2 pot ag,NPY-Y2 antag,NPY Y1 blocker
Cc1ccc(C)c(NC(=O)c2cc(-c3cccnc3)nc3ccccc23)c1,1.7,3.2,.,7.0
Nc1nonc1C(=O)NCCNCc1c(OCc2ccccc2F)ccc2ccccc12,-69.3,-30.9,49.8*,33.8*
Cc1cc(C)nc(NCC(O)COc2ccccc2C)n1 (stereo unspecified),6.6,5.5,0.5,-6.8
C=CCNCC(O)COc1ccc(C(C)=O)cc1OC (stereo unspecified),16.3,5.7,.,.
CCn1c(SCC(=O)N/N=C/c2c[nH]c3ccccc23)nnc1-c1ccc(C(C)(C)C)cc1,48.5*,44.1*,5.8,-8.6
CC(C)CC(NC(N)=O)C(=O)OCC(=O)N(Cc1ccccc1)Cc1ccccc1 (stereo unspecified),17.3,3.4,.,-0.1
O=C(CN1C(=O)C2CC=CCC2C1=O)Nc1nnc(SCc2c(Cl)cccc2Cl)s1 (stereo unspecified),-0.6,5.9,4.8,2.9
COc1ccc(NC(=O)C2=C(C)C(=O)OC23CCC(C)CC3)cc1Cl (stereo unspecified),48.4*,58.5*,-0.5,-5.6
CCOC(=O)C1CCN(c2ncnc3c2oc2ccc(Cl)cc23)CC1,-60.9,-20.1,19.2*,17.9
